Screening data: PubChem BioAssay, The Scripps Research Institute Molecular Screening Center
GalR3 antagonist – human GalR3 antagonism; inhibition, % at 3 µM; HEK293 GalR3-CNG cAMP membrane potential fluorescence; galR3 body fused to GalR1 C-terminus; O60755; 0.44% of 360,000 active;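 active means inhibition above the screen-wide average plus 3 SD, cut at about 13% in these data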;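 further: forskolin and galanin both at EC90 stimulate the cells; cAMP rise reported by CNG channel membrane potential dye signal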
Target sequence (O60755 1-299 limits assumed): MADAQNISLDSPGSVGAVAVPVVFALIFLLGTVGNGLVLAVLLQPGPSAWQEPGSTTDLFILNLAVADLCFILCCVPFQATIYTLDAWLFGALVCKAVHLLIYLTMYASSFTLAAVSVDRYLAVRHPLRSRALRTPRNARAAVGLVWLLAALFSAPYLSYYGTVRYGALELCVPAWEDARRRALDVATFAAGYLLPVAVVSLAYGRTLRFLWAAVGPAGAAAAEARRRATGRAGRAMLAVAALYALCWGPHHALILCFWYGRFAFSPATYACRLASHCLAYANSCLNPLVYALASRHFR
OX1R antag-1 – antagonists of human orexin 1 receptor (OX1R); OX1R-expressing cells, FRET antagonist read-out; inhibition, % at 6.6 µM; AID 485270; 1.8% of 330,000 active; in the data active means inhibition mostly above about 38%, no sharp cut-off; inactive means mostly below about 40%
OX1R antag-2 – blocks the human orexin 1 receptor; 0.43% of 330,000 active; O43613; inhibition, % at 5 µM; CHO/OX1R cells, Fluo-8 calcium fluorescence, orexin A;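 active means inhibition above its plate's threshold, mean inhibition of all tested compounds on the plate plus 3 SD, cut at about 37% in these data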
GPR7 antag – antagonists of human GPR7 (neuropeptides B/W receptor 1); P48145; GPR7-expressing cells, fluorescence antagonist assay; inhibition, % at 4.4 µM; 1.1% of 290,000 active; AID 1861; in the data active means inhibition above about 16%, passing the limit was not always enough;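 further: cells stimulated with the agonist NPW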
Target sequence (P48145 whole entry, looked up): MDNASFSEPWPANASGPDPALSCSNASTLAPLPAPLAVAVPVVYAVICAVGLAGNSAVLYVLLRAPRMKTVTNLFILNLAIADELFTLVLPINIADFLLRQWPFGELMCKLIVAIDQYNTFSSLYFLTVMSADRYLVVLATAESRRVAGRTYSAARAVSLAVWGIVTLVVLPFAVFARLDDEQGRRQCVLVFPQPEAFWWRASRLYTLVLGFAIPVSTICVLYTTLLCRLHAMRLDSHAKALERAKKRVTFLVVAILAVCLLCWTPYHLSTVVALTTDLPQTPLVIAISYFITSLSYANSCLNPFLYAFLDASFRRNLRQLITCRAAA
CHO parental Ca – signal in parental CHO cells, OX1R antagonist counter-screen | parental CHO-K1, ATP-induced calcium, Fluo-8 fluorescence | inhibition, % at 5.6 µM | 0.63% of 330,000 active | AID 463079;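 active means inhibition above that plate's mean sample inhibition plus 3 SD, cut at about 26% in these data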
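Measured by: calcium-sensitive Fluo-8 fluorescence / Test system: CHO parental line / Controls: ATP-challenged DMSO wells low, unchallenged DMSO wells high / Measure: % inhibition / Compound: single nominal dose of 5.6 µM per compound / Replicates: single well per compound, no replicates / Reagent: ATP as calcium-mobilizing challenge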
GPR7 antag cf – confirmation of human GPR7 antagonists; shares compounds with GPR7 antag; GPR7-expressing cells, calcium fluorescence antagonist mode; inhibition, % at 4.4 µM; 52% of 2,400 active; in the data active means inhibition above about 24%;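 further: stimulated with the GPR7 agonist NPW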
MCHR1 antag – antagonizes human MCHR1, a GPR7 antagonist counter-screen; shares compounds with GPR7 antag; MCHR1-expressing cells, fluorescence antagonist assay; inhibition, % at 4.4 µM; 62% of 2,400 active; AID 2148; in the data active means inhibition above about 22%
Each line names hits and unclear results; the compound was inactive in the other large screens (follow-up assays come after a bar, where shown). Shown are actives, neighbours in structure and some others; about 3.1% of the full set was active somewhere.

COc1ccc(C#Cc2cnc3c(c2)C(=O)N([C@H](C)CO)C[C@@H](C)[C@H](CN(C)C(=O)CN(C)C)O3)cc1	none (no result: OX1R antag-1, OX1R antag-2, GPR7 antag, CHO parental Ca)
CC(OC(=O)c1ccc2c(=O)n3c(nc2c1)CCC3)C(=O)NC1CCCCC1C (centres undefined)	none
CC(C)(C)n1nnnc1C(c1ccccn1)N(Cc1ccccc1)Cc1ccc(Cl)cc1 (centres undefined)	none
FC(F)(F)c1ccccc1-n1c(CN2CCCCC2)n[nH]c1=S	none
CCCc1cc(=O)oc2cc(C)cc(OC(C)C(=O)NCC(O)c3ccccc3)c12 (centres undefined)	none
COc1ccc2c3c(cccc13)OC2=O	none
Cc1nnc(SCC(=O)NC2CCS(=O)(=O)C2)n1-c1ccccc1 (centres undefined)	GPR7 antag 25 | GPR7 antag cf inactive | MCHR1 antag inactive
COc1cccc(NC(=O)CN(C)C(=O)c2cccc(S(=O)(=O)N3CCN(c4ccccc4)CC3)c2)c1	GPR7 antag 24.2 | GPR7 antag cf inactive | MCHR1 antag 39.0
O=C(Nc1ccc(Cl)c(C(F)(F)F)c1)NC1CC2CCCC(C1)N2Cc1ccccc1 (centres undefined)	GPR7 antag 27.0, CHO parental Ca 37.4 | GPR7 antag cf 44.6 | MCHR1 antag 87.3
O=C(Nc1ccc(S(=O)(=O)N2CCCCC2)cc1)c1ccc(CN2CCOCC2)cc1	GPR7 antag 60.2 (no result: GalR3 antagonist) | GPR7 antag cf 62.0 | MCHR1 antag 83.1
O=C(c1ccc(F)cc1)N(NC(=O)C(O)(c1ccccc1)c1ccccc1)c1ccccc1	GPR7 antag 37 | GPR7 antag cf 46 | MCHR1 antag 31
Cc1cc(C)c(S(=O)(=O)N(C)CC(=O)NCc2ccncc2)c(C)c1	GPR7 antag 27 | GPR7 antag cf inactive | MCHR1 antag inactive
O=C(CN1CCN(S(=O)(=O)c2ccc(Cl)cc2)CC1)Nc1ccc(F)cc1F	GPR7 antag 24.2 (no result: GalR3 antagonist) | GPR7 antag cf 33.9 | MCHR1 antag 21.8
C[C@@H]1CN(C(=O)OC(C)(C)C)CCN1c1ccc(Br)c(C#N)c1	none (no result: OX1R antag-1, OX1R antag-2, GPR7 antag, CHO parental Ca)
COc1ccccc1CC(=O)Nc1ccc2c(c1)C(=O)NC2=O	GPR7 antag 33 | GPR7 antag cf inactive | MCHR1 antag inactive
Cc1ccc(Oc2c(F)c(F)nc(N3CCCC3)c2F)cc1	none
Cc1cccc(NC(=O)CCNS(=O)(=O)c2cccc3nsnc23)c1	none
CC(=O)NS(=O)(=O)c1ccc(NC(=S)NC(=O)Cc2ccccc2)cc1	none
CCOC(=O)c1c(C)[nH]c(C(=O)OCC(=O)Nc2ccccc2)c1C	none (no result: GPR7 antag)
O=C(Nc1ccccc1N1CCN(C(=O)c2ccccc2)CC1)c1ccc([N+](=O)[O-])o1	GPR7 antag 37 (no result: OX1R antag-1, OX1R antag-2, CHO parental Ca) | GPR7 antag cf 33 | MCHR1 antag 35
CCn1c(-c2ccc(N(C)C)cc2)nc2ccccc21	GPR7 antag 37 | GPR7 antag cf inactive | MCHR1 antag 26
CCN(CC)C(=O)c1ccc2nc(-c3ccccc3)c(-c3ccccc3)nc2c1	none
O=C(CN1CCN(CC(=O)Nc2ccccc2Cl)CC1)Nc1ccc(F)c(F)c1	GPR7 antag 48.0 | GPR7 antag cf 42.5 | MCHR1 antag 60.7
Cc1cc(=O)oc2cc(OC(=O)c3ccccc3)ccc12	none (no result: GPR7 antag) | MCHR1 antag inactive
Cc1ccc(/C=C/C(=O)c2ccccc2O)cc1	none
Cc1nn(-c2ccccc2)c2nc(C(F)(F)F)[nH]c(=O)c12	none
COc1cc(CNC(=O)c2cc(-c3ccc(F)cc3OC)n[nH]2)cc(OC)c1	none (no result: OX1R antag-1, OX1R antag-2, GPR7 antag, CHO parental Ca)
N#C/C(=C(/O)c1ccccc1F)c1nc2cc(C(F)(F)F)ccc2s1	none
CC(C)C(=O)N1CCN(c2ccccc2NC(=O)c2ccc([N+](=O)[O-])o2)CC1	OX1R antag-1 61, GPR7 antag 35 | GPR7 antag cf 28 | MCHR1 antag inactive
C=CC[C@@H](CC(=O)OC(C)(C)C)C(=O)OC[C@@H]1CCCN1C(=O)[C@@H](CC=C)CC(=O)N[C@@H](CO)Cc1ccccc1	none (no result: GPR7 antag)
COc1ccc2[nH]c3c(c2c1)CCN1C(=O)N([C@@H](C)C(=O)NC2CCCCC2C)C(=O)[C@]31C (some centres undefined)	OX1R antag-1 47, GPR7 antag 23 | GPR7 antag cf inactive | MCHR1 antag 58
Cc1ccc(OCc2nc(C#N)c(N3CCN(Cc4ccccc4)CC3)o2)cc1	GPR7 antag 43.2 | GPR7 antag cf 44.1 | MCHR1 antag 51.2
CC(Sc1nnc(-c2cccs2)n1Cc1ccccc1)C(=O)NCc1ccc2c(c1)OCO2 (centres undefined)	GPR7 antag 26 | GPR7 antag cf inactive | MCHR1 antag inactive
O=C(O)c1ccc(NCc2cccc(Br)c2)cc1	GPR7 antag 28.7 | GPR7 antag cf 27.7 | MCHR1 antag inactive
COc1ccc(C2CC(=O)C(c3ccc(C)cc3)=CN2Cc2ccccc2)cc1 (centres undefined)	none (no result: OX1R antag-1, OX1R antag-2, GPR7 antag, CHO parental Ca)
CC(C)C1C(c2ccccc2)NC(c2ccccc2)CC1(O)c1ccc(F)cc1 (centres undefined)	none
CN1CCN(C(=S)c2cn(CCOc3ccccc3)c3ccccc23)CC1	GPR7 antag 27 | GPR7 antag cf inactive | MCHR1 antag inactive
O=C(Nc1ccc(N2CCN(C(=O)c3ccccc3)CC2)cc1)c1ccc(Br)o1	GPR7 antag 38 | GPR7 antag cf 39 | MCHR1 antag 32
COc1cccc(C2c3[nH]c4ccccc4c3CCN2C(=O)c2ccccc2F)c1OC (centres undefined)	GPR7 antag 36.9 | GPR7 antag cf 27.0 | MCHR1 antag 35.4
O=S(=O)(NC1CC1)c1ccc(S(=O)(=O)N2CCc3ccccc32)cc1	GPR7 antag 22 | GPR7 antag cf inactive | MCHR1 antag 29
CC(=O)Nc1ccc(C(=O)OCCC(C)C)cc1	GPR7 antag 25 | GPR7 antag cf inactive | MCHR1 antag inactive
COc1ccc(S(=O)(=O)N2CCCCC2)cc1C(=O)N1CCCCCC1	none
CC(C)CCCN1C(Nc2ccccc2)=NC[C@@H]1Cc1ccccc1	GPR7 antag 36 (no result: GalR3 antagonist) | GPR7 antag cf 31 | MCHR1 antag 24
Cc1nc2n(n1)C(O)c1cc([N+](=O)[O-])ccc1S2 (centres undefined)	OX1R antag-1 93, GPR7 antag 31 (no result: GalR3 antagonist) | GPR7 antag cf inactive | MCHR1 antag inactive
CC(CCN1C(Nc2ccccc2)=NC[C@@H]1C)c1ccccc1 (some centres undefined)	none
CCCCNc1nc2ccccc2n1CC(=O)Nc1c(C)cccc1CC	GPR7 antag 33 | GPR7 antag cf 32 | MCHR1 antag inactive
COc1cccc(NC(=O)CN2CCN(S(=O)(=O)c3ccc(C(C)C)cc3)CC2)c1	GPR7 antag 34.6 | GPR7 antag cf 37.6 | MCHR1 antag 28.5
CCOc1ccc(NS(=O)(=O)c2ccc(C(=O)NCC3(N4CCCCC4)CCCCC3)cc2)cc1	GPR7 antag 58 | GPR7 antag cf inactive | MCHR1 antag 34
CCCOc1ncnc2c1[nH]c1ccc(OC)cc12	none
